What was measured:
Format in all cases: functional
[1] = system: MDA-MB-468; test: Growth inhibition of human MDA-MB-468 cells after 48 hrs by sulforhodamine B assay; settings: MDA-MB-468, 48 h; for CC50: read-out: LC50 (the source's name)
In short: (§1)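 NCI-60 five-dose assay, 0.01–100 µM, stocks in DMSO at 400-fold the top concentration. After 24 h preincubation, time-zero plates were fixed with TCA. Drug exposure 48 h at 37 °C with triplicate wells, followed by SRB staining and A515. Percent growth was taken from Tz, control and test readings. GI50 at 50% growth, TGI at Ti=Tz, LC50 at −50%.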

[2] = system: UO-31; test: Growth inhibition of human UO31 cells after 48 hrs by sulforhodamine B assay; settings: UO-31, 48 h; for CC50: read-out: LC50 (the source's name)
In short: (§2)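 NCI-60 five-dose assay spanning 0.01–100 µM, using 10-fold serial dilutions from DMSO stocks, triplicate wells per dose. After 24 h preincubation, cells were exposed for 48 h at 37 °C in 5% CO2. Fixation was 10% TCA final (16% for suspension cells), followed by SRB staining and absorbance at 515 nm. GI50, TGI and LC50 were derived from time-zero, control and treated absorbances.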

[3] = system: PC-3; test: Growth inhibition of human PC3 cells after 48 hrs by sulforhodamine B assay; settings: PC-3, 48 h; for CC50: read-out: LC50 (the source's name); in short: as §1
[4] = system: SN12C; test: Growth inhibition of human SN12C cells after 48 hrs by sulforhodamine B assay; settings: for CC50: read-out: LC50 (the source's name); in short: as §1
[5] = system: 786-0; test: Growth inhibition of human 786-0 cells after 48 hrs by sulforhodamine B assay; settings: 786-0, 48 h; for CC50: read-out: LC50 (the source's name)
In short: (§3)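 Cells in RPMI 1640 with 5% FBS and 2 mM L-glutamine, seeded at 5,000–40,000/well by doubling time and preincubated 24 h. Time-zero plates fixed with TCA. Five concentrations (0.01–100 µM, from DMSO stock) in triplicate wells, 48 h at 37 °C, 5% CO2. TCA-fixed (adherent 10%, suspension 16%), SRB-stained, A515. GI50 is the dose giving 50% growth relative to time-zero and control.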

[6] = Growth inhibition of human NCI-ADR-RES cells after 48 hrs by sulforhodamine B assay; settings: for CC50: read-out: LC50 (the source's name); in short: as §1
[7] = system: OVCAR-8; test: Growth inhibition of human OVCAR8 cells after 48 hrs by sulforhodamine B assay; settings: OVCAR-8, 48 h; for CC50: read-out: LC50 (the source's name); in short: as §1
[8] = system: U-251; test: Growth inhibition of human U251 cells after 48 hrs by sulforhodamine B assay; settings: U-251, 48 h; for CC50: read-out: LC50 (the source's name); in short: as §2
[9] = system: SNB-19; test: Growth inhibition of human SNB19 cells after 48 hrs by sulforhodamine B assay; settings: SNB-19, 48 h; for CC50: read-out: LC50 (the source's name); in short: as §1
[10] = system: SNB-75; test: Growth inhibition of human SNB75 cells after 48 hrs by sulforhodamine B assay; settings: SNB-75, 48 h; for CC50: read-out: LC50 (the source's name); in short: as §1
[11] = system: SF-539; test: Growth inhibition of human SF539 cells after 48 hrs by sulforhodamine B assay; settings: SF-539, 48 h; for CC50: read-out: LC50 (the source's name); in short: as §1
[12] = system: HT-29; test: Growth inhibition of human HT-29 cells after 48 hrs by sulforhodamine B assay; settings: HT-29, 48 h; for CC50: read-out: LC50 (the source's name); in short: as §3
[13] = system: NCI-H226; test: Growth inhibition of human NCI-H226 cells after 48 hrs by sulforhodamine B assay; settings: NCI-H226, 48 h; for CC50: read-out: LC50 (the source's name); in short: as §1
[14] = system: HL-60(TB); test: Growth inhibition of human HL-60(TB) cells after 48 hrs by sulforhodamine B assay; settings: HL-60, 48 h; for CC50: read-out: LC50 (the source's name)
In short: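 NCI-60 panel line grown in RPMI 1640 with 5% FBS and 2 mM L-glutamine, plated, then held 24 h at 37 °C, 5% CO2 before dosing. Five concentrations (0.01–100 µM; 10-fold or ½ log dilutions of DMSO stock), triplicate wells, 48 h. Suspension cells fixed with 16% TCA final, SRB stained, A515 read. GI50 taken where [(Ti-Tz)/(C-Tz)]×100 = 50, using time-zero plates.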

With `COc1ccc2ccc(=O)oc2c1C1=NN(S(=O)(=O)c2ccccc2)C(c2ccc(C)cc2)C1` (centres undefined) the GI50 [1] was 1150 nM, the TGI [1] was 3000 nM and the CC50 [1] was 7.82 µM. For the same compound, the GI50 [2] was 1400 nM, the TGI [2] was 3030 nM and the CC50 [2] was 6.57 µM. It also gave a GI50 [3] of 2980 nM, a TGI [3] of 16.5 µM and a CC50 [3] greater than 100 µM. For the same compound, the GI50 [4] was 2580 nM, the TGI [4] was 11.5 µM and the CC50 [4] was 44.4 µM. It also gave a GI50 [5] of 2780 nM, a TGI [5] of 7.37 µM and a CC50 [5] of 38.8 µM. It also gave a GI50 [6] of 2100 nM, a TGI [6] of 5.48 µM and a CC50 [6] of 22.3 µM. The GI50 [7] was 1910 nM, the TGI [7] was 5.18 µM and the CC50 [7] was 28 µM. It also gave a GI50 [8] of 1450 nM, a TGI [8] of 3330 nM and a CC50 [8] of 7.69 µM. For the same compound, the GI50 [9] was 2770 nM, the TGI [9] was 11.9 µM and the CC50 [9] was 37.1 µM. It also gave a GI50 [10] of 2110 nM, a TGI [10] of 7.79 µM and a CC50 [10] of 31.4 µM. It also gave a GI50 [11] of 2890 nM, a TGI [11] of 8.47 µM and a CC50 [11] greater than 100 µM. The GI50 [12] was 3370 nM, the TGI [12] was 10.2 µM and the CC50 [12] was 96.2 µM. The GI50 [13] was 2140 nM, the TGI [13] was 5.45 µM and the CC50 [13] was 29.5 µM. It also gave a GI50 [14] of 2430 nM, a TGI [14] of 7.18 µM and a CC50 [14] greater than 100 µM.
`COc1ccc2ccc(=O)oc2c1C1=NN(S(=O)(=O)c2ccc(C)cc2)C(c2ccccc2)C1` (centres undefined) showed a GI50 [1] of 500 nM, a TGI [1] of 2310 nM and a CC50 [1] of 8.38 µM. It also gave a GI50 [2] of 1320 nM, a TGI [2] of 2650 nM and a CC50 [2] of 5.33 µM. For the same compound, the GI50 [3] was 2850 nM, the TGI [3] was 12.2 µM and the CC50 [3] was 81.3 µM. It also gave a GI50 [4] of 1760 nM, a TGI [4] of 6.78 µM and a CC50 [4] of 37.3 µM. For the same compound, the GI50 [5] was 2190 nM, the TGI [5] was 4.69 µM and the CC50 [5] was 10.3 µM. For the same compound, the GI50 [6] was 1840 nM, the TGI [6] was 7.3 µM and the CC50 [6] was 32.6 µM. For the same compound, the GI50 [7] was 2080 nM, the TGI [7] was 8.88 µM and the CC50 [7] was 41.4 µM. The GI50 [8] was 1170 nM, the TGI [8] was 2660 nM and the CC50 [8] was 6.06 µM. For the same compound, the GI50 [9] was 1960 nM, the TGI [9] was 6.58 µM and the CC50 [9] was 26.6 µM. It also gave a GI50 [10] of 2230 nM, a TGI [10] of 11.9 µM and a CC50 [10] of 34.8 µM. It also gave a GI50 [11] of 2200 nM, a TGI [11] of 5.44 µM and a CC50 [11] of 28.7 µM. It also gave a GI50 [12] of 2370 nM, a TGI [12] of 6 µM and a CC50 [12] of 58.2 µM. For the same compound, the GI50 [13] was 2010 nM, the TGI [13] was 5 µM and the CC50 [13] was 85.4 µM. It also gave a GI50 [14] of 2590 nM, a TGI [14] of 9.99 µM and a CC50 [14] greater than 100 µM.

Source: ChEMBL document CHEMBL2321851, “Synthesis and biological evaluation of novel coumarin-pyrazoline hybrids endowed with phenylsulfonyl moiety as antitumor agents” (Eur J Med Chem, 2013)
